Measured values from ChEMBL document CHEMBL4616694, “Selective Covalent Targeting of Mutated EGFR(T790M) with Chlorofluoroacetamide-Pyrimidines” (ACS Med Chem Lett, 2020).
One block for each compound: values may come before it. Calls of active or inactive are those of the source. No cut-off for these calls is given here.

Assays:
NCI-H1975 = experiment: Antiproliferative activity against human NCI-H1975 cells harboring EGFR L858R/T790M mutant assessed as reduction in cell viability measured after 72 hrs by WST assay; format: functional, cell-based; conditions: NCI-H1975, 72 h
[1] = system: Epidermal growth factor receptor (Homo sapiens), P00533 [L858R,T790M]; experiment: (§1) Binding affinity to recombinant human EGFR L858R/T790M mutant kinase domain assessed as rapid covalent modification at 2 uM pretreated with compound followed by subsequent addition of copper-catalyzed azide-alkyne cyclo with rhodamine azide measured after 72 hrs by coomassie brilliant blue staining based in-gel fluorescence assay
[2] = molecular target: Epidermal growth factor receptor (Homo sapiens) (UniProt P00533); experiment: (§2) Competitive binding affinity to EGFR in human H1975 cells assessed as protein labeling pretreated with compound followed by subsequent addition of copper-catalyzed azide-alkyne cyclo with rhodamine azide measured after 1 hr by in-gel fluorescence assay; format: cell-based
How it was run: (§3)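 H1975 cells were incubated with the alkyne CFA probe for 1 h at 37 °C. Labeled proteins were clicked to rhodamine-azide by CuAAC and resolved by in-gel fluorescence, with EGFR taken as the 175 kDa band. For competition, excess osimertinib was present. Labeling was also run across probe concentrations, including 1–10 µM.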

[3] = molecular target: Epidermal growth factor receptor (Homo sapiens) (UniProt P00533); experiment: Competitive binding affinity to EGFR in human H1975 cells assessed as protein labeling at 1 uM pretreated with compound followed by subsequent addition of copper-catalyzed azide-alkyne cyclo with rhodamine azide by in-gel fluorescence assay; format: cell-based; conditions: TDE = time-dependent effect
How it was run: (§4)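 H1975 cells were labeled over time with 1 µM alkyne probe, with incubations extending to 10 h. Labeled proteins were conjugated to rhodamine-azide by copper-catalyzed azide-alkyne cycloaddition and read by in-gel fluorescence.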

[4] = system: Epidermal growth factor receptor (Homo sapiens), P00533 [L858R,T790M]; experiment: Competitive binding affinity to EGFR L858R/T790M mutant expressed in human H1975 cells assessed as SILAC ratio at 5 uM measured after 2 hrs by MS analysis; format: cell-based
How it was run: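 SILAC mass spectrometry in isotopically labeled H1975 cells treated with the probe at 5 µM for 2 h at 37 °C, followed by streptavidin enrichment. Reported values are log2 median SILAC ratios (probe/DMSO or probe/probe) from triplicate MS analyses of a single enriched sample.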

[5] = molecular target: Epidermal growth factor receptor (Homo sapiens) (UniProt P00533); experiment: Binding affinity to wild type EGFR expressed in human H292 cells assessed as protein labeling at 1 uM measured after 1 hr by pull down based Western blot analysis
[6] = system: Epidermal growth factor receptor (Homo sapiens), P00533 [L858R,T790M]; experiment: Binding affinity to EGFR L858R/T790M mutant expressed in human H1975 cells assessed as protein labeling at 1 uM measured after 1 hr by pull down based Western blot analysis
[7] = Selectivity index, ratio of IC50 for human NCI-H292 cells expressing wild type EGFR assessed as reduction in cell viability measured after 72 hrs by MTT assay to IC50 for human NCI-H1975 cells harboring EGFR L858R/T790M mutant assessed as reduction in cell viability measured after 72 hrs by MTT assay; format: functional
NCI-H292 = experiment: Antiproliferative activity against human NCI-H292 cells expressing wild type EGFR assessed as reduction in cell viability measured after 72 hrs by WST assay; format: functional, cell-based; conditions: NCI-H292, 72 h
[8] = system: Epidermal growth factor receptor (Homo sapiens), P00533 [L858R,T790M]; experiment: as §2, with “EGFR L858R/T790M mutant” for “EGFR”, “fluorescent band formation at 5 uM” for “protein labeling”, “hr in presence of osimertinib” for “hr”; format: cell-based; how it was run: as §3
[9] = system: Epidermal growth factor receptor (Homo sapiens), P00533 [L858R,T790M]; experiment: as §1, with “stability of compound-protein adduct” for “rapid covalent modification”, “24” for “72”
[10] = system: Epidermal growth factor receptor (Homo sapiens), P00533 [L858R,T790M]; experiment: as §2, with “EGFR L858R/T790M” for “EGFR”, “fluorescent band formation by measuring molecular weight at 5 uM” for “protein labeling”; format: cell-based; how it was run: as §3
[11] = molecular target: Epidermal growth factor receptor (Homo sapiens) (UniProt P00533); experiment: Competitive binding affinity to EGFR in human H1975 cells assessed as protein labeling at 1 uM pretreated with compound followed by subsequent addition of copper-catalyzed azide-alkyne cyclo with rhodamine azide incubated for 10 hrs by in-gel fluorescence assay; format: cell-based; how it was run: as §4
[12] = molecular target: Epidermal growth factor receptor (Homo sapiens) (UniProt P00533); experiment: Competitive binding affinity to wild type EGFR expressed in human H292 cells assessed as protein labeling pretreated with compound followed by subsequent addition of copper-catalyzed azide-alkyne cyclo with rhodamine azide incubated for 2 hrs by in-gel fluorescence assay; format: cell-based
[13] = molecular target: Epidermal growth factor receptor (Homo sapiens) (UniProt P00533); experiment: Competitive binding affinity to wild type EGFR expressed in human H292 cells assessed as protein labeling at 1 uM pretreated with compound followed by subsequent addition of copper-catalyzed azide-alkyne cyclo with rhodamine azide by in-gel fluorescence assay; format: cell-based; conditions: TDE = time-dependent effect
[14] = molecular target: Epidermal growth factor receptor (Homo sapiens) (UniProt P00533); experiment: Competitive binding affinity to wild type EGFR expressed in human HEK293 cells assessed as protein labeling pretreated with compound followed by subsequent addition of copper-catalyzed azide-alkyne cyclo with rhodamine azide incubated for 2 hrs by in-gel fluorescence assay; format: cell-based
[15] = molecular target: Epidermal growth factor receptor (Homo sapiens) (UniProt P00533); experiment: Competitive binding affinity to wild type EGFR expressed in human HEK293 cells assessed as protein labeling at 1 uM pretreated with compound followed by subsequent addition of copper-catalyzed azide-alkyne cyclo with rhodamine azide by in-gel fluorescence assay; format: cell-based; conditions: TDE = time-dependent effect
[16] = molecular target: Epidermal growth factor receptor (Homo sapiens) (UniProt P00533); experiment: Competitive binding affinity to wild type EGFR expressed in human H292 cells assessed as SILAC ratio at 5 uM measured after 2 hrs by MS analysis; format: cell-based
[17] = Half life of compound in phosphate buffer at pH 7.4 and 37 degree C under neutral aqueous condition in presence of excess glutathione; format: physicochemical; conditions: phosphate buffer with excess glutathione
How it was run: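 Compound was incubated with excess glutathione under neutral aqueous conditions (pH 7.4, 37 °C), and half-reaction time was determined from the time course.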

Homo sapiens = organism: Homo sapiens; experiment: Selectivity index, ratio of IC50 for wild type EGFR (unknown origin) to IC50 for human EGFR L858R/T790M mutant expressed in baculovirus infected insect cells
[18] = system: Epidermal growth factor receptor (Homo sapiens), P00533 [L858R,T790M]; experiment: Inhibition of EGFR L858R/T790M mutant in human H1975 cells assessed as reduction in autophosphorylation at Y1068 residue at 10 nM by Western blot analysis; format: cell-based
How it was run: (§5)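 H1975 cells were treated at 10 nM, and EGFR Y1068 autophosphorylation was assessed by western blot. For irreversibility, compound was washed out of the culture medium and phospho-EGFR was examined for at least 8 h afterwards.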

[19] = system: Epidermal growth factor receptor (Homo sapiens), P00533 [L858R,T790M]; experiment: Irreversible inhibition of EGFR L858R/T790M mutant in human H1975 cells assessed as reduction in autophosphorylation at Y1068 residue at 10 nM measured after 8 hrs post compound washout by Western blot analysis; format: cell-based; how it was run: as §5
[20] = Cmax in BALB/c mouse at 25 mg/kg, po administered as single dose measured at 2 hrs; format: ADME, organism-based; parameters: dose 25 mg/kg, route oral; conditions: in vivo
How it was run: (§6)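 Mice received a single oral dose of 25 mg/kg. Plasma compound levels were followed over time, giving peak concentration with its time and mean residence time.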

[21] = Mean residence time in BALB/c mouse at 25 mg/kg, po administered as single dose measured at 2 hrs; format: ADME, organism-based; conditions: in vivo; how it was run: as §6
[22] = system: Epidermal growth factor receptor (Homo sapiens), P00533 [L858R,T790M]; experiment: Binding affinity to recombinant human EGFR L858R/T790M mutant kinase domain expressed in baculovirus infected insect cells assessed as covalent bond formation between protein Cys797 residue-compound by LC-MS/MS analysis
[23] = system: Epidermal growth factor receptor (Homo sapiens), P00533 [L858R,T790M]; experiment: as §1, with “fluorescent band formation” for “rapid covalent modification”
[24] = system: Epidermal growth factor receptor (Homo sapiens), P00533 [L858R,T790M]; experiment: as §1, with “compound-protein adduct formation” for “rapid covalent modification”

IC50 (NCI-H1975): 440 nM
SMILES: COc1cc(N(C)CCN(C)C)c(NC(=O)[C@@H](C)NC(=O)C(F)Cl)cc1Nc1ncc(Cl)c(-c2c[nH]c3ccccc23)n1 (some centres undefined)

IC50 (NCI-H1975): 31 nM | IC50 (NCI-H292): 710 nM
SMILES: COc1cc(N(C)CCN(C)C)c(NC(=O)[C@H](C)NC(=O)C(F)Cl)cc1Nc1ncc(Cl)c(-c2c[nH]c3ccccc23)n1 (some centres undefined)
Ratio IC50 [7]: 22.9

IC50 (NCI-H1975): 320 nM
SMILES: COc1cc(N(C)CCN(C)C)c(NC(=O)[C@H](CO)NC(=O)C(F)Cl)cc1Nc1ncc(Cl)c(-c2c[nH]c3ccccc23)n1 (some centres undefined)

IC50 (NCI-H1975): 50 nM
SMILES: COc1cc(N(C)CCN(C)C)c(NC(=O)C(F)Cl)cc1Nc1ncc(Cl)c(-c2c[nH]c3ccccc23)n1 (centres undefined)

IC50 (NCI-H1975): 130 nM
SMILES: COc1cc(N(C)CCN(C)C)c(NC(=O)CNC(=O)C(F)Cl)cc1Nc1ncc(Cl)c(-c2c[nH]c3ccccc23)n1 (centres undefined)

Second part, the compound before the results:

SMILES: C#CCCN(C)CCN(C)c1cc(OC)c(Nc2nccc(-c3cn(C)c4ccccc34)n2)cc1NC(=O)C=C
IC50 (NCI-H1975): 72 nM | Activity [1]: Active | Activity [2]: Dose-dependent effect | Activity [3]: Tde | log(ratio) [4]: -0.059 | Activity [5]: Active | Activity [6]: Active

SMILES: COc1cc(N(C)CCN(C)C)c(NC(=O)[C@@H]2CCN2C(=O)C(F)Cl)cc1Nc1ncc(Cl)c(-c2c[nH]c3ccccc23)n1 (some centres undefined)
IC50 (NCI-H1975): 380 nM

SMILES: C#CCCN(C)CCN(C)c1cc(OC)c(Nc2ncc(C(F)(F)F)c(-c3c[nH]c4ccccc34)n2)cc1NC(=O)[C@H](C)NC(=O)C(F)Cl (some centres undefined)
Activity [8]: inactive | IC50 (NCI-H1975): 51 nM | Activity [9]: Active | Activity [10]: 175 kDa | Activity [2]: Dose-dependent effect | Activity [3]: Tde | Activity [11]: Active | Activity [12]: Dose-dependent effect | Activity [13]: Tde | Activity [14]: Dose-dependent effect | Activity [15]: Tde | log(ratio) [16]: 3.2 | Activity [5]: Active | Activity [6]: Active

SMILES: CNC(=O)[C@H](CSC(F)C(=O)N[C@@H](C)C(=O)Nc1cc(Nc2ncc(C(F)(F)F)c(-c3c[nH]c4ccccc34)n2)c(OC)cc1N(C)CCN(C)C)NC(C)=O (some centres undefined)
half-life [17]: 11.2 h

SMILES: COc1cc(N(C)CCN(C)C)c(NC(=O)[C@H](C)NC(=O)C(F)Cl)cc1Nc1ncc(C(F)(F)F)c(-c2c[nH]c3ccccc23)n1 (some centres undefined)
Ratio IC50 (Homo sapiens): 44.7 | IC50 (NCI-H1975): 15 nM | Ratio IC50 [7]: 91.3 | IC50 (NCI-H292): 1370 nM | inhibition [18]: Active | inhibition [19]: Active | Cmax [20]: 510 nM | MRT [21]: 8.9 h | Activity [22]: Active | Activity [23]: Active | half-life [17]: 49.4 h | Activity [24]: Active

SMILES: COc1cc(N(C)CCN(C)C)c(NC(=O)[C@@H]2CCCN2C(=O)C(F)Cl)cc1Nc1ncc(Cl)c(-c2c[nH]c3ccccc23)n1 (some centres undefined)
IC50 (NCI-H1975): 56 nM

SMILES: COc1cc(N(C)CCN(C)C)c(NC(=O)[C@@H]2C[C@@H](O)CN2C(=O)C(F)Cl)cc1Nc1ncc(Cl)c(-c2c[nH]c3ccccc23)n1 (some centres undefined)
IC50 (NCI-H1975): 150 nM

SMILES: COc1cc(N(C)CCN(C)C)c(NC(=O)C(F)Cl)cc1Nc1ncc(C(F)(F)F)c(-c2c[nH]c3ccccc23)n1 (centres undefined)
IC50 (NCI-H1975): 33 nM | Ratio IC50 [7]: 17.3 | IC50 (NCI-H292): 570 nM

SMILES: C=CC(=O)Nc1cc(Nc2nccc(-c3cn(C)c4ccccc34)n2)c(OC)cc1N(C)CCN(C)C [OSIMERTINIB]
IC50 (NCI-H1975): […] | Ratio IC50 [7]: […] | IC50 (NCI-H292): 220 nM

SMILES: COc1cc(N(C)CCN(C)C)c(NC(=O)[C@H](C)NC(C)=O)cc1Nc1ncc(C(F)(F)F)c(-c2c[nH]c3ccccc23)n1
IC50 (NCI-H1975): 460 nM | Ratio IC50 [7]: 7.8 | IC50 (NCI-H292): 3590 nM

SMILES: COc1cc(N(C)CCN(C)C)c(NC(=O)[C@H](CC(C)C)NC(=O)C(F)Cl)cc1Nc1ncc(Cl)c(-c2c[nH]c3ccccc23)n1 (some centres undefined)
IC50 (NCI-H1975): 52 nM
